Assay results of several laboratories.
Each line is one published result; the experiments were not run side by side.
Target: Glycogen synthase kinase-3 beta (GSK3B, Homo sapiens, UniProt P49841)

For Cn1cc(-c2cccc(N3CCc4c(sc5c4CC(C)(C)C5)C3=O)c2CO)cc(Nc2ccncn2)c1=O, the inhibition was -5% (enzyme activity, inhibitor; 1 µM).
With O=[N+]([O-])c1ccc([As](=O)(O)O)cc1 the inhibition was 5.2% (enzyme activity, inhibitor, ADP detection; 100 µM).
For Cn1cncc1[C@](O)(COc1ccc(C#N)cc1-c1ccc(OC(F)(F)F)cc1)c1ccc(C#N)cc1, the remaining binding was 93% (cell-free assay, competition with immobilised ligand; 1 µM).
The inhibition of C#Cc1n[nH]c2c(-c3cn([C@@H](C)c4ccccc4)c(=O)[nH]c3=O)cc(F)cc12 is reported as -3.5% (enzyme activity, inhibitor; 0.1 µM).
For COc1cc2c(cc1-c1cc3cc4ccoc4cc3oc1=O)OCO2, the inhibition was 26.4% (enzyme activity, inhibitor, ADP detection; 100 µM).
With Nc1ncc(-c2nc(N3CCOCC3)nc(N3CCOCC3)n2)c(C(F)F)n1 the remaining binding was 74% (binding, competition with immobilised ligand; 10 µM).
For C#Cc1n[nH]c2c(-c3cn([C@@H](C)c4ccccn4)c(=O)[nH]c3=O)cc(F)cc12, the inhibition was -0.1% (enzyme activity, inhibitor; 0.1 µM).
With O=c1[nH]c2ccccc2n1C1CCN(Cc2ccc(-c3[nH]c4cc5ncnc5cc4nc3-c3ccccc3)cc2)CC1 the remaining activity was 113% (enzyme activity; 0.5 µM).
The remaining binding of COc1ncccc1-c1cnn2ccc(N3CCN(C(=O)OC(C)C)CC3)nc12 is reported as 62% (binding, competition with immobilised ligand; 1 µM).
Cn1cc(-c2cc(F)cc(N3CCn4c(cc5c4CCCC5)C3=O)c2CO)cc(Nc2ccc(N3CCN(C4COC4)CC3)cn2)c1=O has an inhibition of 5% (enzyme activity, inhibitor; 0.1 µM).
For COc1c2c(cc3c1OCO3)CC[N+](C)=C2, the inhibition was 24.8% (enzyme activity, inhibitor, ADP detection; 100 µM).
With CC(C)(C)c1cc(C=C(C#N)C#N)cc(Br)c1O the remaining activity was 107% (enzyme activity, inhibitor; 0.5 µM).
The remaining binding of Cc1nn(C)cc1-c1nc2c(N3CCN(Cc4ccc(Cl)cc4)CC3)c(Cl)cnc2[nH]1 is reported as 68% (binding, competition with immobilised ligand; 1 µM).
